Assay outcomes from PubChem.
DAGLB inh – diacylglycerol lipase beta (human) inhibition. AID 504411. 0.059% of 340,000 active. inhibition, % at 5.17 µM. HEK293T DAGLB membrane lysate, EnzChek fluorogenic substrate. Q8NCG7; in the data active = inhibition above about 34%
Target sequence (Q8NCG7 whole entry, looked up): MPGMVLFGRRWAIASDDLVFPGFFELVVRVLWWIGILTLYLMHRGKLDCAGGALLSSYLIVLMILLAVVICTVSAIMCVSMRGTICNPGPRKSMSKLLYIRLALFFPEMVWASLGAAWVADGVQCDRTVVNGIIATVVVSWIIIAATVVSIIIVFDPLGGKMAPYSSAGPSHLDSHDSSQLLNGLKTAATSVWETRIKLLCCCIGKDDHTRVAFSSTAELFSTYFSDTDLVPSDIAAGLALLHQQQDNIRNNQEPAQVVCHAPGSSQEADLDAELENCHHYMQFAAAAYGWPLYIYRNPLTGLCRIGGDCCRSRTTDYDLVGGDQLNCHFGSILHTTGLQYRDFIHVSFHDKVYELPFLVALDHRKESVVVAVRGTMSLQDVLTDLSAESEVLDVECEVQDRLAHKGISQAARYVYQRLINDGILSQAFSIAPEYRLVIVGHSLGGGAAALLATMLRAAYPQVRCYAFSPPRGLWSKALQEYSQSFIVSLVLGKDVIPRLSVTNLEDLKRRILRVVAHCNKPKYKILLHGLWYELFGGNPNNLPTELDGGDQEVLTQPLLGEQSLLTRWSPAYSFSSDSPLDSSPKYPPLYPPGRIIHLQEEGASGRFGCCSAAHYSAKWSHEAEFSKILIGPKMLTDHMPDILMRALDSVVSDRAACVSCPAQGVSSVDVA
SKN-1 block – inhibitors of C. elegans SKN-1; C. elegans VP596 Pgst-4::GFP/RFP ratio, acrylamide-induced, 24 h; inhibition, % at 21.8 µM; 0.49% of 360,000 active; AID 624304;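 active = interference check ratio from 0.5 to 1.5 plus GFP to RFP signal ratio inhibition reaching or exceeding a fixed threshold, cut at about 30% in these data, passing the limit was not always enough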
MsrA inh – bovine MsrA inhibition. purified bovine MsrA, absorbance read-out. 0.75% of 360,000 active. inhibition, % at 15.5 µM. AID 651718; in the data active = inhibition above about 4.5%
MsrA act – activates bovine MsrA enzyme; purified bovine MsrA, absorbance read-out; activation, % at 10.6 µM; 0.3% of 360,000 active; in the data active = activation above about 7.5%
MIN6 prolif – MIN6 beta-cell proliferation induction; MIN6 cells proliferation, ATPlite luminescence, 48 h; cells starved in 0.2% serum; 100% = growth in 10% serum; proliferation, % at 10 µM; 0.29% of 330,000 active;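 active = compounds whose signal lies at least 3.5 SD above the mean of all wells on their plate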
MT1-MMP act inh – inhibitors of human MT1-MMP activation. P50281. HT1080 RFP-PRO-GFP cells, GFP/RFP ratio fluorescence, overnight; percent of plate control window, DMSO zero. GFP/RFP ratio change, % at 20 µM. 0.061% of 360,000 active. AID 651647;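 active = GFP/RFP ratio change of at least 30% with cell ATP level not reduced by more than half and red fluorescence within 50% of control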
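Assay system – RFP-PRO-GFP reporter HT1080 cells · Compound dosing – single dose of 20 µM compound, 1% DMSO final · Incubation – overnight compound exposure at 37 °C · Measure – GFP/RFP fluorescence ratio · Benchmarks – DMSO wells and RFP-L50D-GFP cells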
Hits are given with their value; n = inactive; x = no result given; ! = a repeat was not active. Hits are enriched below; roughly 1.8% of the tested compounds scored in any of these assays.

SMILES | DAGLB inh | SKN-1 block | MsrA inh | MsrA act | MIN6 prolif | MT1-MMP act inh
C[C@H](CO)N1C[C@H](C)[C@@H](CN(C)C)Oc2c(NC(=O)CCC(F)(F)F)cccc2C1=O | n | n | n | n | n | n
Cc1ccc2nc(-c3ccc(Cl)cc3)c(Cc3ccsc3)n2c1 | x | x | n | x | x | x
CC(C)c1ccc(C(=O)Nc2ccc(CN3CCOCC3)cc2)cc1 | n | 70 | n | n | n | n
C[C@@H]1Cn2cnc(C(=O)N(C)Cc3ccccc3)c2C(=O)N1 | x | x | n | x | x | x
C[C@H](CO)N1C[C@H](C)[C@@H](CN(C)C(=O)Cc2ccccc2)OCc2cn(nn2)CCCC1=O | x | x | n | x | x | x
OC(c1ccccc1)c1ncc(-c2ccccc2Cl)[nH]1 (stereo not drawn) | x | n | n | n | x | n
CC1CCN(CC(O)Cn2c3ccccc3c3ccccc32)CC1 (stereo not drawn) | n | n | n | n | n | n
CC1CCCCC1NS(=O)(=O)c1ccc(-n2cnnn2)cc1 (stereo not drawn) | n | n | n | n | n | n
O=c1cc(CN2CCCC2)c2ccccc2o1 | x | x | n | x | x | x
c1ccc2c(c1)CCN(C1=Nc3cccc4cccc1c34)C2 | n | 48.8 | n | n | n | n
COc1ccccc1NC(=O)c1ccc(CN2CCOCC2)cc1 | n | 36 | n | n | n | n
Brc1cccc(-c2nc(-c3ccncc3)no2)c1 | n | 77 | n | n | n | n
COCc1cc(Sc2cccc(Cl)c2Cl)nc(-c2ccccc2)n1 | n | n | n | 22.7 | n | n
O=C(Nc1ccc(CN2CCOCC2)cc1)c1cc2ccccc2o1 | n | 56 | n | n | n | n
O=c1oc2ccc(Br)cc2cc1-c1nc2ccccc2o1 | n | n | n | n | n | n
CNC(=O)c1c(NC(=O)c2ccc(N3C(=O)CCC3=O)cc2)sc2c1CCC(C)C2 (stereo not drawn) | n | 40.6 | n | n | n | n
CN(C)c1ccc(/C=N/O)cc1 | n | n | n | n | n | n
c1ccc(-c2cnc(-c3ccccc3)nn2)cc1 | n | 52 | n | n | n | n
COc1cc(/C=C/C(=O)OC(C)C(=O)Nc2c(C)n(C)n(-c3ccccc3)c2=O)ccc1OCC#N (stereo not drawn) | n | n | 4.6 | n | n | n
Nc1sccc1C(=O)NCc1ccccc1 | x | 39 | n | x | x | n
C=CCOc1ccc2c(CC)cc(=O)oc2c1C | n | 72 | n | n | n | n
COc1cc(NC(=O)c2ccc(N3CCCC3=O)cc2)cc(OC)c1 | n | n | n | n | n | x
Cc1ccc(S(=O)(=O)N2C[C@H]3[C@H]4C(=O)N(c5ccccc5)C(=O)[C@H]4CC(=O)[C@H]3[C@@H]2c2ccccc2F)cc1 | x | n | n | n | x | n
O=C(NCc1ccncc1)c1ccc(-c2ccc(F)c(F)c2)c2ccoc12 | x | 62.1 | n | n | x | n
CN(CCO)C(=O)c1nc[nH]c1C(=O)N1CCN(c2ccccc2)CC1 | x | x | n | x | x | x
SMILES | DAGLB inh | SKN-1 block | MsrA inh | MsrA act | MIN6 prolif | MT1-MMP act inh
CCCCNC(=O)CCSc1nc2nc(C)cc(C)n2n1 | n | n | x | 8.0 | n | n
CCS(=O)(=O)NCc1ccc2c(c1)cc(C)n2C | n | n | n | n | n | n
C=CCNc1nc(-c2ccc(Cl)cc2)cs1 | n | 43 | n | n | n | n
CN(Cc1ccc(F)cc1)Cc1nc(-c2cnccn2)no1 | n | n | n | n | n | n
CC1Sc2ccccc2N(Cc2ccccc2)C1=O (stereo not drawn) | x | n | n | n | x | n
COC(=O)[C@]12C[C@H](CC(=O)N3CCSCC3)C(=O)N(Cc3ccccc3)C1=C[C@H](C1CCCC1)O[C@@H]2C | x | x | n | x | x | x
COC(=O)c1cc(C)sc1NC(=O)c1ccco1 | n | n | n | n | n | n
COCC(=O)Nc1ccc2c(c1)[C@@H]1C[C@H](CC(=O)NCc3cccc(F)c3)O[C@@H](CO)[C@@H]1O2 | n | n | n | n | x | n
O=C(c1ccc(-c2cccc(C(F)(F)F)c2)o1)N1CCOCC1 | n | 45 | n | n | n | n
Cc1ccccc1Cn1nnc(-c2ccc3c(c2)OCO3)n1 | n | n | n | n | n | n
CN(N=Nc1ccc([N+](=O)[O-])cc1)c1ccccc1 | n | n | n | n | n | n
Clc1ccc(C=Cc2ccccn2)c(Cl)c1 | n | 85 | n | n | x | n
Cn1c(O)c(N=NC(=O)CNC(=O)c2ccccc2)c2cc(Br)ccc21 | n | n | n | n | n | n
Cc1ccc(S(=O)(=O)N2C[C@H]3[C@H]4C(=O)N(c5ccccc5)C(=O)[C@H]4CC(=O)[C@H]3[C@@H]2c2cccc3ccccc23)cc1 | x | 36 | n | n | x | n
COc1cc(CNC2CCCc3ccccc32)cc(OC)c1OC (stereo not drawn) | n | n | n | n | n | n
CCOc1cc(C(=O)Nc2ccc3c(c2)OCO3)ccc1OCCOc1ccccc1Cl | n | n | n | n | n | n
Cc1ccccc1-c1noc(-c2cccs2)n1 | n | 88 | n | n | n | n
COCC(=O)N1CCN(C(=O)C(=O)c2cccc(C(F)(F)F)c2)CC1 | x | x | n | x | x | x
O=C(O)/C=C/C(=O)Nc1cc(F)ccc1F | n | n | n | n | n | n
S=C1NC[C@H](Cc2ccccc2)N1CC1CCN(CCCC2CCCCC2)CC1 | x | x | n | x | x | x
COc1ccc(CC(=O)N2CCCC(C)C2)cc1 (stereo not drawn) | n | 37.3 | n | n | n | n
O=C(NCc1ccccc1)[C@@H]1CCCN1C(=O)[C@H]1CCCN1C(=O)c1ccccc1C(F)(F)F | x | x | n | x | x | x
Cc1cc(C(=O)N/N=C/c2ccccc2)c(C)o1 | n | n | n | n | n | n
CN(Cc1ccccc1)S(=O)(=O)c1ccc(N2CCOCC2)nc1 | n | n | n | n | n | n
CCOC(=O)C1=C(Nc2ccccc2)CC(C)(O)C(C(=O)OCC)C1c1ccc(Cl)cc1 (stereo not drawn) | n | 44! | n | n | x | n
N/C(=N\OC(=O)c1ccoc1)c1ccc(Br)cc1 | n | 63 | n | n | n | n
Cn1ccsc1=NC(=O)c1ccc(OC(F)(F)F)cc1 | n | 51 | n | n | n | n
Fc1ccc(-c2cnc(-c3cccs3)o2)cc1 | n | 92.1 | n | n | n | n
O=[N+]([O-])c1ccc(COc2cccc3cccnc23)cc1 | n | 36.3 | n | n | n | n
CN(C)CCCO[C@@H]1[C@H]2OC(C)(C)O[C@H]2O[C@@H]1[C@H](O)CO | n | 43.6 | n | n | n | n
